From ChEMBL document CHEMBL4665652, “Discovery of novel quinoline sulphonamide derivatives as potent, selective and orally active RORγ inverse agonists” (Bioorg Med Chem Lett, 2019)

Legend:
[1] = (§1) In vivo inverse agonist activity at RORgamma in MOG(35-55) peptide/PTX-induced mechanistic C57BL/6 mouse model assessed as anti-CD3 induced TNFalpha level in serum at 10 mg/kg, po dosed for 5 days during MOG/PTX priming and followed by 45 mins prior to anti-CD3 challenge and measured after 2 hrs relative to control; type: functional; conditions: time 5 day
In short: (§2)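 Mice immunized with mouse MOG35-55 peptide plus pertussis toxin. After 5 days, compound given orally as a suspension in methylcellulose 400cp + 1% poloxamer, 45 min before an anti-CD3 challenge. Circulating cytokines measured 2 h later. Comparison vs vehicle by Dunnett post test.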

Mus musculus [2] = assay: Immunosuppressive activity in PLP (139 to 151 residues)-induced experimental autoimmune encephalomyelitis mouse model assessed as reduction in disease onset at 100 mg/kg, po administered bid starting from immunization relative to control; type: functional
In short: (§3)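 EAE induced in mice by immunization with proteolipid protein peptide PLP139-151; ascending paralysis develops 10–12 days post-immunization. Compound dosed orally b.i.d. starting from immunization. Disease onset/incidence scored relative to control.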

[3] = as §1, with “100” for “10”; type: functional; conditions: time 5 day; in short: as §2
[4] = as §1, with “IL-6” for “TNFalpha”, “100” for “10”; type: functional; conditions: time 5 day; in short: as §2
[5] = as §1, with “IL-2” for “TNFalpha”, “100” for “10”; type: functional; conditions: time 5 day; in short: as §2
[6] = Plasma clearance in mouse at 10 mg/kg, po or 1 mg/kg, iv; type: ADME, organism-based
In short: (§4)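 Mouse PK with iv 1 mg/kg and po 10 mg/kg, oral dose as a suspension in 1% methylcellulose 400cp + 0.1% Poloxamer 188. Plasma clearance (total and unbound), iv t1/2 and oral bioavailability F were derived from the iv and po profiles.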

Mus musculus [7] = assay: (§5) In vivo inverse agonist activity at RORgamma in po dosed MOG(35-55) peptide/PTX-induced mechanistic C57BL/6 mouse model assessed as anti-CD3 induced IL-22 level in serum dosed for 5 days during MOG/PTX priming and followed by 45 mins prior to anti-CD3 challenge and measured after 2 hrs relative to control; type: functional, organism-based; conditions: dose mg/kg 10-100, time 5.0 day; in short: as §2
[8] = as §1, with “IL-6” for “TNFalpha”; type: functional; conditions: time 5 day; in short: as §2
[9] = as §1, with “IFNgamma” for “TNFalpha”, “30” for “10”; type: functional; conditions: time 5 day; in short: as §2
[10] = as §1, with “IL-10” for “TNFalpha”, “100” for “10”, “(reference value: -11%)” for “relative to control”; type: functional; conditions: time 5 day; in short: as §2
[11] = Cmax in mouse at 10 mg/kg, po; type: ADME, organism-based; design: route oral, dose 10 mg/kg; conditions: in vivo
In short: (§6)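 Mice dosed orally at 10, 30 or 100 mg/kg as a suspension in 1% methylcellulose 400cp + 0.1% Poloxamer (188). Tmax, Cmax, AUClast and oral t1/2 were taken from plasma concentration–time profiles. Ratios are the value at each dose over the value at 10 mg/kg.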

Mus musculus [12] = assay: Immunosuppressive activity in PLP (139 to 151 residues)-induced experimental autoimmune encephalomyelitis mouse model assessed as reduction in disease onset at 60 mg/kg, po administered bid starting from immunization relative to control; type: functional; in short: as §3
[13] = Ratio of Cmax in mouse at 30 mg/kg, po to Cmax in mouse at 10 mg/kg, po; type: ADME, organism-based; conditions: in vivo
In short: (§7)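 Mice dosed orally with an ascending-dose series at 10, 30 and 100 mg/kg. Compound given as a suspension in 1% methylcellulose 400cp + 0.1% poloxamer. Plasma Tmax taken from the concentration profiles. The Cmax ratio is expressed relative to the 10 mg/kg dose.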

[14] = as §1, with “IL-17F” for “TNFalpha”, “30” for “10”; type: functional; conditions: time 5 day; in short: as §2
[15] = as §1, with “IL-6” for “TNFalpha”, “30” for “10”; type: functional; conditions: time 5 day; in short: as §2
[16] = as §5, with “in” for “in po dosed”, “serum at 30 mg/kg, po” for “serum”; type: functional; conditions: time 5 day; in short: as §2
[17] = Half life in mouse at 10 mg/kg, po; type: ADME, organism-based; conditions: in vivo; in short: as §6
[18] = Tmax in mouse at 10 mg/kg, po; type: ADME, organism-based; conditions: in vivo; in short: as §7
[19] = as §1, with “IFNgamma” for “TNFalpha”; type: functional; conditions: time 5 day; in short: as §2
[20] = as §1, with “IL-17A” for “TNFalpha”; type: functional; conditions: time 5 day; in short: as §2
[21] = Half life in mouse at 30 mg/kg, po; type: ADME, organism-based; conditions: in vivo; in short: as §6
[22] = Oral bioavailability in mouse at 10 mg/kg; type: ADME, organism-based; conditions: in vivo; in short: as §4
[23] = target: T1, Nuclear receptor ROR-gamma (Homo sapiens, UniProt P51449); assay: Inverse agonist activity at pSG5GAL4-DBD/LBD fused human RORgamma receptor expressed in COS7 cells co-expressing 5 copies of GAL4 response element after 18 hrs by luciferase reporter gene based assay; type: cell-based
T1 sequence (P51449 whole entry): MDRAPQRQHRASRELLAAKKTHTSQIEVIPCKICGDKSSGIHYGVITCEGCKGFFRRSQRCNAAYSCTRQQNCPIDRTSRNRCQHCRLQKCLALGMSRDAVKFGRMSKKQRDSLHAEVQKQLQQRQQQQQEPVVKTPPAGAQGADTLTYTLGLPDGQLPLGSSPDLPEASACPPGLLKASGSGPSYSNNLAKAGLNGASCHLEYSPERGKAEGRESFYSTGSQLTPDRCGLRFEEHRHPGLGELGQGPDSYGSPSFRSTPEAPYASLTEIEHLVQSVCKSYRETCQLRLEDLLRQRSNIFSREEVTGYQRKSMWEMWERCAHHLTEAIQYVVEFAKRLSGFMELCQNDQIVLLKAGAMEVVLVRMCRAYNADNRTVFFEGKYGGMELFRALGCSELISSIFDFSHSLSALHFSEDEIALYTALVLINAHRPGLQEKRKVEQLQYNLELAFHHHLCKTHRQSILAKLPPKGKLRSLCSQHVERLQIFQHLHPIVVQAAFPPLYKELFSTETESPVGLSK

Cytochrome P450 2C9 = Cytochrome P450 2C9 (Homo sapiens, UniProt P11712); assay: Drug metabolism assessed as CYP2C9 (unknown origin) mediated metabolite formation; type: ADME
Cytochrome P450 2C9, sequence (P11712 whole entry): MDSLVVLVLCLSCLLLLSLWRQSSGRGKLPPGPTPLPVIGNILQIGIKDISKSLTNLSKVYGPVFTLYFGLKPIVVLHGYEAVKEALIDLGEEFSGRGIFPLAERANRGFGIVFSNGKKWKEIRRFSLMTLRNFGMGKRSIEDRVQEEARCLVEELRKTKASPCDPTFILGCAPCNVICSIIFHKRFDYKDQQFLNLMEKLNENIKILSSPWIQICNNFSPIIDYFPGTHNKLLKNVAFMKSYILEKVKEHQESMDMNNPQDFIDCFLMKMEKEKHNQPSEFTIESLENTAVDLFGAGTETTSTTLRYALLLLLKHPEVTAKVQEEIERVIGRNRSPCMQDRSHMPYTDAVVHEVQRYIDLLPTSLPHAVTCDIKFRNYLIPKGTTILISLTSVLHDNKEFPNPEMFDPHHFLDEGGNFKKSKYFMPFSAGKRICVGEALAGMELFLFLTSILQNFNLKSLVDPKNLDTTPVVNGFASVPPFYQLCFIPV

[24] = Stability in mouse microsomes assessed as unbound intrinsic clearance; type: ADME, Microsome
In short: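 Unbound intrinsic clearance measured in human and mouse liver microsomes, expressed in L/h/kg. Values are geometric means of at least two separate runs.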

`CNC(=O)[C@@H]1CCCN1S(=O)(=O)c1ccc(Cl)c(COc2cccc3c(-c4cncn4C)cc(C(C)C)nc23)c1Cl` gave an Activity [1] of -22%, an inhibition in vivo at 100 mg/kg (Mus musculus [2]) of 76% and an Activity [3] of -32%. The Activity [4] was -21%, the Activity [5] was -46% and the clearance [6] was 27.5 mL/min/kg. For the same compound, the Activity (Mus musculus [7]) was “Dose-dependent effect”, the Activity [8] was -29% and the Activity [9] was -45%. It also gave an Activity [10] of 807%, a Cmax [11] of 3320 ng/mL and an inhibition in vivo at 60 mg/kg (Mus musculus [12]) of 81%. It also gave a Ratio [13] of 3.5, an Activity [14] of -49% and an Activity [15] of -56%. For the same compound, the Activity [16] was -46%, the half-life [17] was under 1 h and the Tmax [18] was 0.25 h. It also gave an Activity [19] of -39%, an Activity [20] of -23% and a half-life [21] of 1 h. It also gave a bioavailability [22] of 64%, an EC50 [23] of 220 nM and a Fm (Cytochrome P450 2C9) of 6%. The CL free [24] was 100 mL/min/kg.
